These results are taken from article PMC2932703 (Molecular cancer therapeutics, 2010).

Where two headings read alike, the source gives them in different places.

One test has as its system ERK. To be noted: human hepatocellular carcinoma cells; cited from earlier work.
Test [1] deals with NTR1 mRNA. Put plainly: Northern blot of NTR1 mRNA expression in CRC cell lines. The class given is cell-based, human.
In test [2] the test system is NTR1 mRNA. To be noted: breast cancer cells; cited from earlier work.
Another test concerns phospho-ERK1/2. The experiment in a line: Western blot of phospho-ERK1/2. The class given is cell-based, human. The settings on record: SW480 and HCT116 cells; 18 h; NaBT 2.5 mM, apicidin 1 µM, Emodin 20 µM. The gist of the method:
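HCT116 and SW480 cells were exposed 18 h to test compounds or DMSO vehicle. Whole-cell protein was extracted, run on bis-Tris gels and transferred to PVDF. Blots were probed overnight in TBST with phospho-ERK1/2 and total ERK1/2 antibodies, then HRP secondary for 1 h, and detected by ECL. pERK1/2 signal was quantified densitometrically relative to total ERK1/2.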

The test system of the next test is NTR1 promoter. Put plainly: NTR1 promoter-luciferase reporter assay. The class given is cell-based, human.
Another test concerns NTR1 protein. Put plainly: Western blot of NTR1 protein expression. The class given is cell-based, human. To be noted: SW480 and HT29 cells; 2.5 mM, 18 h. The gist of the method: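 Cells were treated with 2.5 mM test compound or PBS vehicle for 18 h, then lysed in cell lysis buffer. Equal protein was run on bis-Tris gels and transferred to PVDF. Blots were incubated overnight in TBST with anti-human NTR1 antibody, then HRP secondary for 1 h, and detected by ECL. Blots were stripped and reprobed for β-actin; NTR1 bands were quantified densitometrically relative to β-actin.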

In a further test the test system is PTEN mRNA. The experiment in a line: Northern blot reprobed for PTEN expression. The class given is cell-based, human. The settings on record: HT29 cells; blot stripped and reprobed.
A further test concerns CCK-A receptor mRNA. The experiment in a line: RNase protection assay, CCK-A receptor mRNA. The class given is cell-based, human. To be noted: NaBT treatment; data not shown.
For a further test, the system named is IL-8 mRNA. Put plainly: RNase protection assay of IL-8 expression. The class given is cell-based, human. To be noted: HCT116 cells; NaBT alone.
Another test concerns c-myc mRNA. Put plainly: Northern blot of c-myc expression. The class given is cell-based, human. The procedure, abridged: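 HCT116 cells in McCoy's 5A with 10% FBS were serum-starved 24 h, pretreated with 2.5 mM test compound for 6 h, then given 100 nM NT or PBS vehicle for a further 0.5, 1 and 2 h. Total RNA (35 µg) was run on 1.2% agarose/formaldehyde gels and blotted to nylon. Blots were hybridised 8–12 h at 65°C with a 32P-UTP cRNA c-myc probe, read by autoradiography and reprobed for GAPDH.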

Another test deals with COX-2 mRNA. The experiment in a line: Northern blot of NT-induced COX-2 expression. The class given is cell-based, human. The settings on record: HT29 cells; NaBT 2.5 mM pretreatment 6 h, then 100 nM NT.
Test [3] relates to gastrin-releasing peptide receptor mRNA. The experiment in a line: RNase protection assay, gastrin-releasing peptide receptor mRNA. The class given is cell-based, human. The settings on record: NaBT treatment; data not shown.
Test [4] concerns cholecystokinin-B receptor mRNA. Put plainly: RNase protection assay, CCK. The class given is cell-based, human. To be noted: HT29 and SW480 cells; 2.5 mM NaBT, 20 h.
[5] abbreviates: all NTR1-positive cell lines tested: HT29, HCT116, SW480, SW620, KM20, HDACi.
[6] abbreviates: HT29 cells, treatment for 4h, confirmed using SW620 cells.

As for `CCCC(CCC)C(=O)O` [valproic acid], the “activation of ERK” value with ERK is on record as “decreased activation of ERK”. The “NTR1 mRNA expression” value in the test on NTR1 mRNA [1] (setting [5]) is “suppressed NTR1”.

Take `Cn1cc(C2=C(c3ccc(Cl)cc3Cl)C(=O)NC2=O)c2ccccc21` [SB-216763]: the “NTR1 mRNA expression” value in the test with NTR1 mRNA [1] (HT29 and SW480 cells, GSK-3β inhibitor over a time course) was “significantly upregulated NTR1 mRNA expression”. Moreover, the “NTR1 mRNA suppression resulting from NaBT treatment” value with NTR1 mRNA [1] (HT29 cells, pre-treated 30 min, then combination with NaBT for 6 h) was “partially attenuated”.

In the case of `COc1cccc(-c2cc(=O)c3ccccc3o2)c1N` [PD98059], the “NTR1 mRNA expression” value with NTR1 mRNA [1] (HCT116 and SW480 cells (also SW620, KM20 data not shown), 16 h, Uo126 0.5-5 µM, PD98059 20 µM, SB-203580 10 µM) is on record as “identical to those using Uo126”.

Regarding `[Cl-].[Li+]` [LiCl], the “NTR1 mRNA” value in the test on NTR1 mRNA [2] is listed as “increased”.

In the case of `Cc1cc(O)c2c(c1)C(=O)c1cc(O)cc(O)c1C2=O` [emodin], in the test on phospho-ERK1/2, the phospho-ERK1/2 levels entry is “did not affect ERK1/2 levels”.

For `Nc1ccccc1NC(=O)c1ccc(CNC(=O)OCc2cccnc2)cc1` [entinostat], the “NTR1 mRNA expression” value in the test on NTR1 mRNA [1] (setting [5]) is on record as “suppressed NTR1”.

In the case of `CC(/C=C/C(=O)NO)=C\[C@@H](C)C(=O)c1ccc(N(C)C)cc1` [TSA, Trichostatin A], the “NTR1 mRNA expression” value in the test on NTR1 mRNA [1] (setting [6]) is reported as “significantly decreased NTR1 mRNA expression”; in the test on NTR1 mRNA [1] (setting [5]) it was “suppressed NTR1”.

Take `N#CC(=C(/N)Sc1ccccc1N)/C(C#N)=C(/N)Sc1ccccc1N` [Uo126]: in the test on NTR1 mRNA [1], the “NTR1 mRNA expression” value is “suppressed NTR1 mRNA expression in a time- and dose-dependent fashion”. The “decrease in NTR1 promoter activity” value in the test with NTR1 promoter (SW480 cells, 5 µM, 16 h) is on record as “approximately 70%”.

As to `CCCC(=O)[O-].[Na+]` [NaBT, Sodium butyrate], the NTR1 protein expression result with NTR1 protein is “decreased NTR1 protein expression”. In the test with NTR1 mRNA [1] (SW480, HCT116 (Fig.1B), SW620, KM20 (data not shown), NaBT), the “NTR1 expression (mRNA)” value is on record as “inhibited NTR1 expression”. In the test with phospho-ERK1/2, the phospho-ERK1/2 levels entry is reported as “significantly decreased phospho-ERK1/2 levels”. The PTEN expression result in the test with PTEN mRNA was “increased PTEN expression”. The “CCK-A receptor mRNA expression” value in the test with CCK-A receptor mRNA is on record as “did not affect mRNA expression”. In addition, the NTR1 promoter activity result with NTR1 promoter (SW480 and HCT116 cells, 2.5 mM NaBT, 20 h) is recorded as “dramatically decreased NTR1 promoter activity”. Also, the IL-8 expression result in the test with IL-8 mRNA was “slightly increased IL-8 expression”. For the same molecule, the basal c-myc expression entry with c-myc mRNA (HCT116 cells) is “decreased basal c-myc expression”. In addition, the NT-stimulated c-myc induction result in the test with c-myc mRNA (NaBT 2.5 mM pretreatment 6 h, then 100 nM NT) is given as “prevented NT-stimulated c-myc induction”. Also, the “NT-induced COX-2 expression” value with COX-2 mRNA is reported as “blocked”. Further, in [3], the “gastrin-releasing peptide receptor mRNA expression” value was “did not affect mRNA expression”. Also, the “cholecystokinin-B receptor mRNA expression” value in test [4] is reported as “did not affect mRNA expression”.

As for `C[S+]([O-])c1ccc(-c2nc(-c3ccncc3)c(-c3ccc(F)cc3)[nH]2)cc1` (centres unmarked) [SB-203580], in the test with NTR1 mRNA [1], the “NTR1 mRNA expression” value is given as “did not affect NTR1 expression”.

For Neurotensin [NT], in the test with c-myc mRNA (100 nM NT, 0.5 h, 1 h and 2 h, serum-starved cells), the c-myc expression entry is listed as “increased c-myc expression in time-dependent fashion”.

With `CCC(=O)CCCCC[C@@H]1NC(=O)[C@H]2CCCCN2C(=O)[C@H]([C@@H](C)CC)NC(=O)[C@H](Cc2cn(OC)c3ccccc23)NC1=O` [apicidin], the figures for the “NTR1 mRNA expression” value in the test with NTR1 mRNA [1] (setting [6]) and in the test on NTR1 mRNA [1] (setting [5]) were “significantly decreased NTR1 mRNA expression” and “suppressed NTR1”, respectively. In addition, the phospho-ERK1/2 levels entry with phospho-ERK1/2 is listed as “significantly decreased phospho-ERK1/2 levels”.
